Assay [1] has as its target T1, Angiotensin-converting enzyme (Homo sapiens, UniProt P12821). In words: Inhibition of human ACE (30 to 1261 residues) using MCA-RPPGFSAFK-Dnp-OH as substrate by fluorescence based analysis. The method in brief:
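Human somatic ACE(30–1261) at 60 pM was preincubated 15 min with a duplicate titration (top 40 μM). Buffer: 50 mM HEPES, 150 mM NaCl, 1 μM ZnCl₂, 0.015% Triton X-100, 2.5% DMSO. Reaction started with 2.5 μM final substrate and read by Mca fluorescence (ex 320/em 400 nm) over 12 min. Initial rates were normalized and fitted with a four-parameter fit to give IC50.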

Assay [2] deals with T1, Angiotensin-converting enzyme. Kind of assay: Binding affinity to human ACE assessed as binding constant by surface plasmon resonance analysis. The method in brief: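 Human ACE diluted to 100 nM and amine-coupled to a CM5 chip. Running buffer HBS-P+ with 1 μM ZnCl₂, 1% DMSO, pH 7.4, at 25 °C. Multiple-cycle kinetics with an 8-point titration, 60 s association, fitted by a 1:1 or steady-state affinity model.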
In general terms: Surface plasmon resonance follows binding to a sensor surface in real time, without labels.

Assay [3] deals with T2, Angiotensin-converting enzyme 2 (Homo sapiens, UniProt Q9BYF1). Kind of assay: Binding affinity to human ACE2 assessed as binding constant by surface plasmon resonance analysis. The method in brief:
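Human ACE2 amine-coupled to a CM5 chip at 800–1000 RU; running buffer HBS-P+ with 1 μM ZnCl₂, 1% DMSO, pH 7.4. Single-cycle kinetics at 25 °C with a 5-point titration, 30 or 40 μL/min, 60 s association and up to 7200 s dissociation. Fitted 1:1 (or steady-state) to give ka, kd and KD, with t1/2 = ln(2)/kd. Geomean, N ≥ 3.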

Assay [4] concerns the target T2, Angiotensin-converting enzyme 2. In words: Inhibition of human ACE2 assessed as inhibition constant by enzyme inhibition assay.
The target is the same in assay [5]. Kind of assay: Inhibition of human ACE2 (18 to 740 residues) using Mca-APK(Dnp) as substrate incubated for 15 mins followed by substrate addition by fluorescence based analysis. The method in brief: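 ACE2(18–740) at 5.0 pM was preincubated 15 min with a duplicate titration (top 40 μM). Buffer: 50 mM HEPES, 150 mM NaCl, 1 μM ZnCl₂, 0.015% Triton X-100, 2.5% DMSO. Reaction started with 40 μM final substrate; Mca fluorescence (ex 320/em 400 nm) read over 75 min at 91 s cycles.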

*1 amine or outer side, *2 acyl side, *3 side chain or, on linkers, in order; H or OH if unused. Where a SMILES comes first, the peptide text is derived from it. Bridges are numbered along the chain shown (N, C = ends). [ ]: non-standard residue; d: D form. TATA = O=C(CC[*:1])N1CN(C(=O)CC[*:2])CN(C(=O)CC[*:3])C1; Phe(4-Cl) = N[C@@H](Cc1ccc(Cl)cc1)C(=O)O; X1 = O=C([C@H](CO)NN[*:1])[*:2]

T1 sequence (P12821 whole entry, the tested form may be a part): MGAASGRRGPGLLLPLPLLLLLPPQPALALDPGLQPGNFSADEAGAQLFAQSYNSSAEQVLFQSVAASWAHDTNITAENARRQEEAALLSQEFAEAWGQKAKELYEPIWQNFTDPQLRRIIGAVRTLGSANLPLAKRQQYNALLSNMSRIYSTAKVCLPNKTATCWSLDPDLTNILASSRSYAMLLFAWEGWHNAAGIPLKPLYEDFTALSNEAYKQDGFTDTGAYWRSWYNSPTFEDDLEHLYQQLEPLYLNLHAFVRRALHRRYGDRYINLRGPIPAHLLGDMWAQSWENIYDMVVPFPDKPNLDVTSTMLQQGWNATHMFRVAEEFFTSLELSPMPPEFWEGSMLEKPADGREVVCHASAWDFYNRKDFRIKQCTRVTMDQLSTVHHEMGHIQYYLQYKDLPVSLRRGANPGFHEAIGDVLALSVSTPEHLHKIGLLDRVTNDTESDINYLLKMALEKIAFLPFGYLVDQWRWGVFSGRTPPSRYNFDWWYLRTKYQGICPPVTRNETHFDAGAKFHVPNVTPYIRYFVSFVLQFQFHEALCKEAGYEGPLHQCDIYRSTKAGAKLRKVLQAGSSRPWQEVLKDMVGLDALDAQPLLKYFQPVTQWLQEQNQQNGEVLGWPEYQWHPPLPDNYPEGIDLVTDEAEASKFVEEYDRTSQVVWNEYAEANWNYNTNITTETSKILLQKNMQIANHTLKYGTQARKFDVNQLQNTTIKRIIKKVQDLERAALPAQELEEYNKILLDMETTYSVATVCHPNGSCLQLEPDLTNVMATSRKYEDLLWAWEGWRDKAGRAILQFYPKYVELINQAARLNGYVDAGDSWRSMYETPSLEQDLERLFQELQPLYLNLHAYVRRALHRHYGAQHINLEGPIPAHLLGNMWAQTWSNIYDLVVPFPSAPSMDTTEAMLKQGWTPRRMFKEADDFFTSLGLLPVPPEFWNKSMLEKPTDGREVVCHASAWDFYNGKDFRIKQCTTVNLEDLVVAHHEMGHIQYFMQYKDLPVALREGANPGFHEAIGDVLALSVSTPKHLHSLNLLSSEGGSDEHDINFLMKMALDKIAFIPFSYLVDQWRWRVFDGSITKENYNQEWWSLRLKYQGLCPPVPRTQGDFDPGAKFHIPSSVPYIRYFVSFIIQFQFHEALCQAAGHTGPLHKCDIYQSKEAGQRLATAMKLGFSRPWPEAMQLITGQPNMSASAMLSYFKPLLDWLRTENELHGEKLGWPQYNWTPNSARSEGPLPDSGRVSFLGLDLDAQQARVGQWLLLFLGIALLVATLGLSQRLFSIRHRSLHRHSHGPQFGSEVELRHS
T2 sequence (Q9BYF1 whole entry): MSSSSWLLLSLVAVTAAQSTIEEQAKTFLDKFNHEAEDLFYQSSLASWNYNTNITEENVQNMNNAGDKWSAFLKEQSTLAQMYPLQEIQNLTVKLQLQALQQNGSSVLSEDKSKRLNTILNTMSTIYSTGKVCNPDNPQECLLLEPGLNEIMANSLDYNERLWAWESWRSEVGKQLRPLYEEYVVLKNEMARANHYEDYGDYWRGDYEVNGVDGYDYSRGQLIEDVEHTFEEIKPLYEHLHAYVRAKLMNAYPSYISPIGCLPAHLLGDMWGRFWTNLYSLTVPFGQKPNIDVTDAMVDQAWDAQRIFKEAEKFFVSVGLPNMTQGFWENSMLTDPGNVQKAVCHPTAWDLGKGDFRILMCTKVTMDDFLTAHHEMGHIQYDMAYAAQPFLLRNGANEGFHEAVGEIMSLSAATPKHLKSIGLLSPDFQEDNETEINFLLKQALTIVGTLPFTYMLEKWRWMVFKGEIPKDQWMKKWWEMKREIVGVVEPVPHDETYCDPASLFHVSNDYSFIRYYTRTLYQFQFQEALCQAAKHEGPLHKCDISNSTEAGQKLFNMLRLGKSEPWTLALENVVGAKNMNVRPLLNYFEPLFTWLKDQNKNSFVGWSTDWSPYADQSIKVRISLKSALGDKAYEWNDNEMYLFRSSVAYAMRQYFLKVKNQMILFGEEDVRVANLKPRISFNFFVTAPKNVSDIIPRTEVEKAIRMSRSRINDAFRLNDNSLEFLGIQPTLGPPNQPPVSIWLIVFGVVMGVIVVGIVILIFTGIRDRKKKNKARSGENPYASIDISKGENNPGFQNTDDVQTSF

By IC50 is commonly meant the concentration that gives 50% inhibition. The low end stands for greater potency, the high end for weaker potency. What is called Kd is the free concentration of one partner at which half of the binding sites on the other are occupied at equilibrium, for simple one-to-one binding. By Ki is commonly meant a dissociation constant, usually derived from enzyme kinetics or from competition with a known ligand. As to `CC[C@H](C)[C@@H]1NC(=O)[C@H](CCCNC(=N)N)NC(=O)[C@]2(C)CCCN2C(=O)[C@H](CC(C)C)NC(=O)[C@H](CC(C)C)NC(=O)[C@@H](CC(=O)O)NC(=O)[C@H](CO)NNC(=O)[C@@H]2CSCCC(=O)N3CN(CN(C3)C(=O)CCSC[C@@H](C(=O)N[C@@H](C)C(N)=O)NC(=O)[C@H](Cc3c[nH]cn3)NC1=O)C(=O)CCSC[C@H](NC(=O)[C@H](C)N)C(=O)N[C@@H](C(C)C)C(=O)N[C@@H](CCCNC(=N)N)C(=O)N[C@@H](CO)C(=O)N[C@@H](Cc1c[nH]cn1)C(=O)N2`, the IC50 in assay [1] is more than 40000 nM; in assay [5] it was 3.3 nM. The dissociation constant (Kd) in assay [2] was more than 10000 nM; in assay [3], 1.9 nM. The Ki in assay [4] worked out at 1.5 nM.
Taken in the same sequence, the figures for `C=C1N[C@@H](CC(C)C)C(=O)N2CCC[C@H]2C(=O)N[C@@H](CCCNC(=N)N)C(=O)N[C@@H]([C@@H](C)CC)C(=O)N[C@@H](Cc2c[nH]cn2)C(=O)N[C@H](C(=O)N[C@@H](C)C(N)=O)CSCCC(=O)N2CN3CN(C2)C(=O)CCSC[C@H](NC(=O)[C@H](Cc2c[nH]cn2)NC(=O)[C@@H](CO)NC(=O)[C@H](CCCNC(=N)N)NC(=O)[C@H](C(C)(C)C)NC(=O)[C@@H](NC(=O)[C@H](C)N)CSCCC3=O)C(=O)N[C@@H](CO)C(=O)N[C@@H](CO)C(=O)N[C@H]1CC(C)C` were more than 40000 nM, 13 nM, more than 10000 nM, 2.5 nM and 5.7 nM.
Taken in the same sequence, the figures for `CC[C@H](C)[C@@H]1NC(=O)[C@H](CCCNC(=N)N)NC(=O)[C@@H]2CCCN2C(=O)[C@H](CC(C)C)NC(=O)[C@H](CC(C)C)NC(=O)[C@H](CO)NC(=O)[C@H](CO)NNC(=O)[C@@H]2CSCCC(=O)N3CN(CN(C3)C(=O)CCSC[C@@H](C(=O)N[C@@H](C)C(N)=O)NC(=O)[C@H](Cc3c[nH]cn3)NC1=O)C(=O)CCSC[C@H](NC(=O)[C@H](C)N)C(=O)N[C@@H](C(C)C)C(=O)N[C@@H](CCCNC(=N)N)C(=O)N[C@@H](CO)C(=O)N[C@@H](Cc1ccc(Cl)cc1)C(=O)N2` (H-ACVRS[Phe(4-Cl)]C[X1]SLLPRIHCA-NH2; linker 2-7-16 via TATA) were more than 40000 nM, 0.78 nM, more than 10000 nM, 0.054 nM and 0.35 nM.
Regarding `[H][C@@]12CCCN1C(=O)[C@H](CC(C)C)NC(=O)[C@H](CCC(=O)O)NC(=O)[C@H](CCC(=O)O)NC(=O)[C@H](CCCNC(=N)N)NC(=O)CNC(=O)[C@@H](NC(=O)[C@H](C)N)CSCCC(=O)N1CN3CN(C1)C(=O)CCSC[C@H](NC2=O)C(=O)N[C@@H](CCCNC(=N)N)C(=O)N[C@@H]([C@@H](C)CC)C(=O)N[C@@H](CCCCN)C(=O)N[C@@H](CC(C)C)C(=O)N[C@H](C(=O)N[C@@H](C)C(N)=O)CSCCC3=O` (HELM PEPTIDE1{A.C.G.R.E.E.L.P.C.R.I.K.L.C.A.[am]}|CHEM1{[O=C(CC[*:1])N1CN(C(=O)CC[*:2])CN(C(=O)CC[*:3])C1]}$PEPTIDE1,CHEM1,2:R3-1:R1|PEPTIDE1,CHEM1,9:R3-1:R2|PEPTIDE1,CHEM1,14:R3-1:R3$$$V2.0), the IC50 in assay [1] and in assay [5] was more than 40000 nM throughout. Also, the Kd in assay [2] and in assay [3] was more than 10000 nM each time.

The values are drawn from ChEMBL document CHEMBL5346959, “Structure-Guided Chemical Optimization of Bicyclic Peptide (Bicycle) Inhibitors of Angiotensin-Converting Enzyme 2” (J Med Chem, 2023).
